Experimental data as given in ChEMBL document CHEMBL4765386, “Discovery of tertiary amide derivatives incorporating benzothiazole moiety as anti-gastric cancer agents in vitro via inhibiting tubulin polymerization and activating the Hippo signaling pathway” (Eur J Med Chem, 2020).

Legend:
PC-3 = test: Antiproliferative activity against human PC-3 cells assessed as reduction in cell viability incubated for 48 hrs by MTT assay; format: functional, cell-based; settings: PC-3, 48 h
Procedure, shortened: (§1)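 MTT assay. 5,000 cells per well in RPMI-1640 with 10% FBS and penicillin/streptomycin at 37 °C, 5% CO2. Compound added 24 h after seeding and left for 48 h. MTT was then added for 4 h at 37 °C, formazan dissolved in DMSO and absorbance read at 490 nm. IC50 calculated from three independent experiments.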

MGC-803 = test: Antiproliferative activity against human MGC-803 cells assessed as reduction in cell viability incubated for 48 hrs by MTT assay; format: functional, cell-based; settings: MGC-803, 48 h
Procedure, shortened: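 MTT assay. Compound added 24 h after seeding and left for 48 h. MTT was then added for 4 h at 37 °C, formazan dissolved in DMSO and absorbance read at 490 nm. IC50 calculated from three independent experiments.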

HCT-116 = test: Antiproliferative activity against human HCT-116 cells assessed as reduction in cell viability incubated for 48 hrs by MTT assay; format: functional, cell-based; settings: HCT-116, 48 h; procedure, shortened: as §1
[1] = test system: MGC-803/PTX (Homo sapiens); test: Cytotoxicity against human MGC-803/PTX cells assessed as reduction in cell viability at 15 nM incubated for 48 hrs by MTT assay relative to control
[2] = Inhibition of tubulin (unknown origin); set-up: species or system Homo sapiens

IC50 (PC-3) [µM] | IC50 (MGC-803) [µM] | IC50 (HCT-116) [µM] | IC50 [2] [µM] | Structure (SMILES) | inhibition at 0.015 µM [1] [%]
7.51 | 0.084 | 0.491 | – | COc1ccc(CN(C(=O)CSc2nc3ccccc3s2)c2cc(OC)c(OC)c(OC)c2)cc1N | –
50.8 | > 80 | 59.8 | – | COc1cc(N(Cc2ccc(F)cc2)C(=O)CSc2nc3ccccc3s2)cc(OC)c1OC | –
16 | 0.852 | 4.55 | – | COc1ccc(CN(C(=O)CSc2nc3ccccc3s2)c2cc(OC)c(OC)c(OC)c2)cc1Br | –
– | – | – | – | CC(=O)O[C@H]1C(=O)[C@@]2(C)[C@H]([C@H](OC(=O)c3ccccc3)[C@]3(O)C[C@H](OC(=O)[C@H](O)[C@@H](NC(=O)c4ccccc4)c4ccccc4)C(C)=C1C3(C)C)[C@]1(OC(C)=O)CO[C@@H]1C[C@@H]2O [PACLITAXEL] | < 15
> 80 | > 80 | 60.3 | – | COc1cc(N(Cc2ccc(Cl)cc2)C(=O)CSc2nc3ccccc3s2)cc(OC)c1OC | –
8.21 | 0.372 | 3.38 | – | COc1ccc(CN(C(=O)CSc2nc3cc(Br)ccc3s2)c2cc(OC)c(OC)c(OC)c2)cc1O | –
> 80 | 25.2 | > 80 | – | COc1ccc(CN(C(=O)CSc2nc3ccccc3s2)c2cc(OC)c(OC)c(OC)c2)cc1C(F)(F)F | –
– | – | – | 2.26 | COc1cc(N2C(=O)[C@H](c3cccs3)[C@H]2c2cccc(N=[N+]=[N-])c2)cc(OC)c1OC | –
8.46 | 0.163 | 0.426 | – | COc1ccc(CN(C(=O)CSc2nc3ccccc3s2)c2cc(OC)c(OC)c(OC)c2)cc1 | –
54.1 | 44.3 | 54.5 | – | COc1cc(N(Cc2ccccc2)C(=O)CSc2nc3ccccc3s2)cc(OC)c1OC | –
20.1 | 0.416 | 1.83 | – | COc1ccc(CN(C(=O)CSc2nc3ccccc3s2)c2cc(OC)c(OC)c(OC)c2)cc1F | –
4.11 | 0.071 | 0.352 | – | COc1ccc2nc(SCC(=O)N(Cc3ccc(OC)c(O)c3)c3cc(OC)c(OC)c(OC)c3)sc2c1 | –
34.3 | 6.36 | 17.1 | – | COc1ccc(CN(C(=O)CSc2nc3ccccc3s2)c2cc(OC)c(OC)c(OC)c2)cc1C | –
14.4 | 0.187 | 2.86 | – | COc1ccc(CN(C(=O)CSc2nc3ccccc3s2)c2cc(OC)c(OC)c(OC)c2)cc1N=[N+]=[N-] | –
11.2 | 0.085 | 0.429 | – | COc1ccc(CN(C(=O)CSc2nc3cc(Cl)ccc3s2)c2cc(OC)c(OC)c(OC)c2)cc1O | –
> 80 | 54.2 | > 80 | – | COc1cc(N(Cc2ccc(C)cc2)C(=O)CSc2nc3ccccc3s2)cc(OC)c1OC | –
> 80 | 48.1 | 63.8 | – | COc1cc(N(Cc2ccc(Br)cc2)C(=O)CSc2nc3ccccc3s2)cc(OC)c1OC | –
26.5 | 0.682 | 1.28 | – | COc1ccc(CN(C(=O)CSc2nc3ccccc3s2)c2cc(OC)c(OC)c(OC)c2)cc1[N+](=O)[O-] | –
> 80 | 34.1 | 33.9 | – | COc1ccc(CN(C(=O)CSc2nc3ccccc3s2)c2cc(OC)c(OC)c(OC)c2)cc1OC | –
> 80 | 45.7 | 65.3 | – | COc1cc(CN(C(=O)CSc2nc3ccccc3s2)c2cc(OC)c(OC)c(OC)c2)cc(OC)c1OC | –
12.3 | 0.493 | 0.852 | – | COc1ccc(CN(C(=O)CSc2nc3c(C)cccc3s2)c2cc(OC)c(OC)c(OC)c2)cc1O | –

Structure (SMILES) | IC50 (PC-3) [µM] | IC50 (MGC-803) [µM] | IC50 (HCT-116) [µM] | IC50 [2] [µM] | inhibition at 0.015 µM [1] [%]
COc1cc2c(c(OC)c1OC)-c1ccc(OC)c(=O)cc1[C@@H](NC(C)=O)CC2 [COLCHICINE] | 0.338 | 0.107 | 0.129 | – | –
COc1ccc(/C=C\c2cc(OC)c(OC)c(OC)c2)cc1OP(=O)(O)O [FOSBRETABULIN] | 0.033 | 0.02 | 0.042 | – | –
